# SIRT5 block: inhibitors of human sirtuin-5 desuccinylase. Q9NXA8. Purified SirT5, succinyl-peptide AMC, trypsin-coupled fluorescence. inhibition, % at 15 µM. 330,000 compounds, 1.1% hits; in the data active = inhibition above about 15%; inconclusive = no clear call, values can overlap the other calls
# Target sequence (Q9NXA8 whole entry, looked up): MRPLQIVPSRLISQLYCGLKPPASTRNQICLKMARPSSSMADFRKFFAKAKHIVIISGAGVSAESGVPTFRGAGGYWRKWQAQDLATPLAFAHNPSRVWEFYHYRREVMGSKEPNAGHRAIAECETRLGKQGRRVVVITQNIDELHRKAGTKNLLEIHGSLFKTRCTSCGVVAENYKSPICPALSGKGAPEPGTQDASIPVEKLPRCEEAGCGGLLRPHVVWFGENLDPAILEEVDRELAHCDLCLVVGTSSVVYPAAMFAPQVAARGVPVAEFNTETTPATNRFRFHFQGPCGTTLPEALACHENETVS
# E-selectin induc: E-selectin induction on HUVECs | AID 686992 | activation, % at 7.58 µM | P16581 | 260,000 compounds, 0.37% hits | HUVEC E-selectin immunofluorescence imaging; normalized: neutral wells 0, TNF-alpha wells 100;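 active = mean E-selectin-positive cell signal at least 10% of the positive control, reached in at least 60% of replicates, without over 20% cell loss; inconclusive = no rule given, readout overlaps actives, possibly toxicity-flagged; inactive = the rest, including those meeting only one limit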
#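 Material: HUVEC primary endothelial cells; Amount: 3,000 cells per well; Dosing: single concentration; Medium: EGM-2 growth medium on 0.1% gelatin-coated wells; Read-out basis: percent E-selectin-positive cells; Signal: immunofluorescence imaging; Control set: TNF-alpha, DMSO.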
# DENV2 CPE rescue: inhibitors of DENV2 cytopathic effect | CPE inhibition, % at 9.99 µM | AID 651640 | DENV2-infected cells, cytopathic effect rescue, plate reader | 350,000 compounds, 1.7% hits; in the data active = CPE inhibition above about 20%, passing the limit was not always enough; inconclusive = no clear call, values can overlap the other calls; tested in BHK-21 cells;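 also: 0% = median of neutral control wells and 100% = median of positive control wells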
# * marks the source's active call; other numbers are inactive results; ? = inconclusive; nt = no result shown; ! = not active in a repeat. In the library only some 2.8% were active in any assay of this set; here they are far more common.
SMILES,SIRT5 block,E-selectin induc,DENV2 CPE rescue
Cc1ccc(S(=O)(=O)N(C)C[C@H]2OCCCC[C@H](C)Oc3ccc(NC(=O)Nc4ccc(C(F)(F)F)cc4)cc3C(=O)N([C@@H](C)CO)C[C@@H]2C)cc1,3,nt,0
C[C@H](CO)N1C[C@H](C)[C@H](CN(C)S(=O)(=O)c2ccc(F)cc2)Oc2cc(C#Cc3ccncc3)ccc2S1(=O)=O,0,nt,-8
CO[C@H]1CN(C)C(=O)c2ccc(NC(=O)Nc3ccc(C(F)(F)F)cc3)cc2OC[C@H](C)NC[C@H]1C,15*,0,2
CCNC(=O)[C@@H]1[C@@H](CO)[C@@H]2Cn3c(ccc(-c4ccc(OC)cc4)c3=O)[C@@H]2N1Cc1ccccc1,-34,1,8
CN(C)S(=O)(=O)c1ccc(C(=O)Nc2ccccc2[N+](=O)[O-])cc1,nt,nt,-4
Cc1noc(C)c1NC(=O)Nc1cccc2c1O[C@@H](CN(C)C(=O)NC1CCCCC1)[C@H](C)CN([C@@H](C)CO)C2=O,-9,0,-3
Cc1nnsc1C(=O)NC1CCCc2c1cnn2-c1ccc(F)cc1F (stereo unspecified),-4,nt,7
COc1ccc(S(=O)(=O)N(C)C[C@@H]2OCCCC[C@@H](C)Oc3ccc(NS(=O)(=O)c4ccc(Cl)cc4)cc3C(=O)N([C@@H](C)CO)C[C@H]2C)cc1,17*,0,-4
COc1ccc(CN=C(C#N)C2=C(O)c3ccccc3C2=O)cc1,-3,nt,-3
C[C@@H]1CN([C@@H](C)CO)S(=O)(=O)c2ccc(C#CC3CCCC3)cc2O[C@H]1CN(C)C,2,0,22*
COc1ccc(NC(=O)N2CC3(C2)CN(C(=O)CN2CCOCC2)[C@H](CO)c2[nH]c4cc(OC)ccc4c23)cc1,0,0,-2
Cc1ccc(NC(=S)NCc2ccc3[nH]c4c(c3c2)CCCC4)cc1,-3,0,-7
C[C@H]1CN([C@@H](C)CO)C(=O)c2cc(NS(=O)(=O)c3cccs3)ccc2O[C@H]1CN(C)Cc1ccncc1,1,2,-4
C[C@H](CO)N1C[C@H](C)[C@H](CN(C)Cc2ccc(C(=O)O)cc2)Oc2c(NS(=O)(=O)c3ccc(F)cc3)cccc2C1=O,0,1,13
O=S(=O)(c1ccc2ccccc2c1)N1CCOCC1,99*,0,?
COc1ccc(CN(C)C[C@H]2Oc3ccc(NC(=O)Nc4ccc(F)cc4)cc3CC(=O)N([C@@H](C)CO)C[C@H]2C)cc1,4,nt,-1
C[C@@H]1CN([C@H](C)CO)C(=O)c2cc(C#CCN(C)C)cnc2O[C@H]1CN(C)Cc1cccc(C(=O)O)c1,1,nt,30*
CN(C)c1ccc(Cc2ccc(N(C)C)cc2)cc1,-1,0,-1
C[C@@H]1CCCCO[C@H](CN(C)C)[C@H](C)CN([C@@H](C)CO)C(=O)c2cc(NC(=O)Nc3ccccc3)ccc2O1,2,0,4
CCCC#Cc1cnc2c(c1)C(=O)N([C@H](C)CO)C[C@H](C)[C@@H](CN(C)C(=O)C1CCCCC1)O2,nt,1,nt
CS(=O)(=O)N1[C@@H]2c3ccc(-c4ccc(F)cc4)c(=O)n3C[C@H]1[C@H](CO)[C@H]2C(=O)NCC1CC1,-32,0,121*
CCCNC(=O)N1CC(=O)N2[C@H](C1)[C@@H](c1ccc(-c3cccc(C)c3)cc1)[C@@H]2CO,-2,1,6
CNC(=O)c1cc2c(ccc3ccccc32)o1,-11,78*,4
C[C@@H]1CCCCO[C@@H](CN(C)C(=O)Cc2ccccc2)[C@H](C)CN([C@@H](C)CO)C(=O)c2cc(NC(=O)Nc3ccccc3)ccc2O1,0,nt,-7
C[C@H](CO)N1C[C@H](C)[C@@H](CN(C)S(=O)(=O)c2cn(C)cn2)Oc2ccc(NC(=O)C3CC3)cc2CC1=O,16*,0,-8
SMILES,SIRT5 block,E-selectin induc,DENV2 CPE rescue
C[C@@H]1CN([C@@H](C)CO)C(=O)c2cc(C#CC3CCCC3)cnc2O[C@@H]1CN(C)C(=O)C1CCC1,1,-1,-4
O=C1NC[C@H](CCCCN2C[C@H](Cc3ccc(O)cc3)N(CCC3CCCCC3)C(=O)C2=O)N(CC2CCCCC2)C1=O,nt,-1,7
C[C@H](CO)N1C[C@H](C)[C@H](CN(C)S(=O)(=O)c2ccc(Cl)cc2)OCc2cnnn2CCCC1=O,15*!,0,-8
CCN(C)C1CN(Cc2cn(Cc3ccc(F)cc3)nn2)S(=O)(=O)C1 (stereo unspecified),-2,0,46*
Cc1noc(C)c1S(=O)(=O)Nc1ccc2c(c1)C(=O)N([C@H](C)CO)C[C@H](C)[C@H](CN(C)Cc1ccc(C(=O)Nc3ccccc3N)cc1)O2,2,0,24*
CCOC(=O)c1sc(/N=C/N(C)C)nc1C,nt,nt,40*
CC(=O)N(C)C[C@H]1Oc2ncc(C#C[C@H](C)O)cc2C(=O)N([C@@H](C)CO)C[C@@H]1C,-7,0,3
Cc1cc(C(=O)Nc2cccc3c2O[C@H](CN(C)C(=O)Nc2ccc(F)cc2)[C@H](C)CN([C@H](C)CO)C3=O)n(C)n1,-1,-3,1
C[C@H](CO)N1C[C@H](C)[C@H](CN(C)Cc2ccc(C(=O)Nc3ccccc3N)cc2)Oc2c(NC(=O)C3CCCCC3)cccc2C1=O,4,0,?
COc1ccc2nc(SC(C)C(=O)NC3(C#N)CCCCC3)[nH]c2c1 (stereo unspecified),2,0,-6
Cc1cccc(S(=O)(=O)N[C@H]2CC[C@@H](CCNC(=O)CCN3CCCCC3)O[C@H]2CO)c1,7,0,4
C/C=C/c1ccc([C@@H]2[C@@H](CO)N3C(=O)CN(Cc4ccccc4)C[C@H]23)cc1,-6,0,25*
O=C(Nc1ccc2c(c1)OCO2)N[C@H]1CC[C@@H](CCNC(=O)C2CCC2)O[C@@H]1CO,9,-1,8
c1ccc(CC[C@@H]2CC[C@@H](CCc3ccccc3)N2)cc1,nt,0,3
Cc1ccc(S(=O)(=O)N2CCC(C(=O)N3CCC(C(=O)NCC4CCCO4)CC3)CC2)cc1 (stereo unspecified),0,nt,1
CC(C)(C)OC(=O)N1CCCC(C(=O)Nc2cccc(C(=O)NCCc3ccccc3)c2)C1 (stereo unspecified),-2,1,-3
COc1ccccc1C#Cc1ccc2c(c1)[C@@H]1[C@@H](CCN1C(=O)c1ccccc1)[C@H](CO)N2,15,-1,45*
O=C(Nc1cccc(O)c1)c1ccc(C(F)(F)F)cc1,14,nt,?
COCC(=O)N1C[C@@H](C)[C@@H](OC)CN(C)C(=O)c2cc(NC(=O)C3CCC3)ccc2OC[C@H]1C,-2,0,-8
CNC[C@@H]1OCCCC[C@@H](C)Oc2ccc(NS(=O)(=O)c3c(C)noc3C)cc2C(=O)N([C@@H](C)CO)C[C@H]1C,nt,nt,29*
O=C(N/N=C/c1ccc([N+](=O)[O-])cc1)c1cccnc1,1,nt,-4
CS(=O)(=O)Nc1ccc2c(c1)[C@@H]1C[C@@H](CC(=O)N3CCOCC3)O[C@H](CO)[C@@H]1O2,3,0,1

# Source: PubChem
